Activity calls are given as the source filed them. The rule behind the calls is not given here.
Assays:
[1] = target: 5-hydroxytryptamine receptor 7 (Homo sapiens) (UniProt P34969); assay: Displacement of [3H]-LSD from human recombinant 5HT7 receptor expressed in HEK293 cells at 10 uM after 60 to 90 mins by scintillation counting; format: cell-based
Liver = assay: Half life in mouse liver microsomes at 10 uM by LC-MS/MS analysis; format: ADME, microsome
How it was run: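 Compound at 10 μM final was preincubated 5 min at 37 °C with NADPH regenerating system in phosphate buffer, pH 7.4. Human or mouse liver microsomes (0.5 mg/mL protein) were added to start the reaction. Samples were taken at 0 (no microsomes) and 10–60 min and measured by LC-MS/MS against an internal standard. Half-life = 0.693/k, with k the slope of ln peak-area ratio versus time. Three experiments, each in duplicate.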

[2] = target: GABA A receptor alpha-4/beta-3/gamma-2 (Homo sapiens) (UniProt P18507+P28472+P48169); assay: Positive allosteric modulation of GABA-A receptor alpha4beta3gamma2 (unknown origin) expressed in Xenopus laevis oocytes assessed as potentiation of EC3 GABA induced currents up to 1 uM at -60 mV holding potential by electrophysiological method relative to GABA; format: cell-based
How it was run: (§1)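 Stage 5–6 defolliculated Xenopus oocytes were injected with 2.5 ng total mRNA per oocyte: α1, α2, α3 or α5 with β3 and γ2 at 1:1:5, and α4 or α6 with β3 and γ2 at 3:1:5. Oocytes were kept ≥36 h at 18 °C in NDE medium before recording. Compounds were co-applied with GABA titrated to EC3-5 for each oocyte. Curves were fitted with the Hill equation; mean ± SEM from ≥3 oocytes across two batches.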

[3] = target: GABA-A receptor; alpha-2/beta-3/gamma-2 (Homo sapiens) (UniProt P18507+P28472+P47869); assay: Positive allosteric modulation of GABA-A receptor alpha2beta3gamma2 (unknown origin) expressed in Xenopus laevis oocytes assessed as potentiation of EC3 GABA induced currents up to 1 uM at -60 mV holding potential by electrophysiological method relative to GABA; format: cell-based; how it was run: as §1
[4] = target: GABA-A receptor; alpha-5/beta-3/gamma-2 (Homo sapiens) (UniProt P18507+P28472+P31644); assay: Positive allosteric modulation of GABA-A receptor alpha5beta3gamma2 (unknown origin) expressed in Xenopus laevis oocytes assessed as potentiation of EC3 GABA induced currents up to 1 uM at -60 mV holding potential by electrophysiological method relative to GABA; format: cell-based; how it was run: as §1
[5] = target: GABA-A receptor; alpha-6/beta-3/gamma-2 (Homo sapiens) (UniProt P18507+P28472+Q16445); assay: Positive allosteric modulation of GABA-A receptor alpha6beta3gamma2 (unknown origin) expressed in Xenopus laevis oocytes assessed as potentiation of EC3 GABA induced currents at 30 uM at -60 mV holding potential by electrophysiological method relative to GABA; format: cell-based; how it was run: as §1
[6] = target: Mu-type opioid receptor (Homo sapiens) (UniProt P35372); assay: Displacement of [3H]-DAMGO from human recombinant MOR expressed in HEK293 cells at 10 uM after 60 to 90 mins by scintillation counting; format: cell-based
[7] = target: GABA-A receptor; alpha-1/beta-3/gamma-2 (Homo sapiens) (UniProt P14867+P18507+P28472); assay: Positive allosteric modulation of GABA-A receptor alpha1beta3gamma2 (unknown origin) expressed in Xenopus laevis oocytes assessed as potentiation of EC3 GABA induced currents up to 1 uM at -60 mV holding potential by electrophysiological method relative to GABA; format: cell-based; how it was run: as §1
Rattus norvegicus [8] = assay: Hyperlocomotor activity in Wistar rat assessed as total distance travelled at 10 mg/kg, ip after 60 mins; format: ADME, organism-based; settings: in vivo, 1 h
Rattus norvegicus [9] = assay: Toxicity in Wistar rat assessed as peripheral ring distance at 10 mg/kg, ip administered for 45 mins by cued water-maze method (reference value: 67.44 +/- 4.60%); format: organism-based; settings: in vivo, 0.75 h
[10] = Drug metabolism in human liver microsomes assessed as CYP450 mediated-O-demethylated 7-hydroxy-2-[4-(trideuteriomethoxy)phenyl]-5H-pyrazolo[4,3-c]quinolin-3-one metabolite formation after 60 mins by LC-MS analysis; format: ADME; settings: 1 h
How it was run: (§2)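 The 60-min samples from the human or mouse liver microsome incubations (10 µM compound, 0.5 mg/mL protein, NADPH regenerating system, 37 °C, pH 7.4) were run on LC-MS in SIM mode with dual ESI/APCI ionization. The method was calibrated to each component's retention time and mass, and the peak intensities of the parent and O-demethylated metabolites were measured.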

Rattus norvegicus [11] = assay: Toxicity in Wistar rat assessed as grip strength by measuring peak force of pull necessary to overcome strength of animal's grip at 10 mg/kg, ip (reference value: 2.79 +/- 0.16 kg/kg); format: organism-based; settings: in vivo
[12] = Drug metabolism in mouse liver microsomes assessed as CYP450 mediated-O-demethylated 2-(4-hydroxyphenyl)-7-methoxy-2H-pyrazolo[4,3-c]quinolin-3(5H)-one metabolite formation after 60 mins by LC-MS analysis; format: ADME; settings: 1 h; how it was run: as §2
Rattus norvegicus [13] = assay: Toxicity in Wistar rat assessed as closed arm entries at 10 mg/kg, ip administered for 45 mins measured for 5 min by elevated plus maze apparatus method (reference value: 3.63 +/- 0.42); format: organism-based; settings: in vivo
HEK-293T = assay: Cytotoxicity against HEK293T cells assessed as reduction in cell viability up to 400 uM after 48 hrs by CellTiter-Glo assay; format: cell-based; settings: human
How it was run: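 HEK293T and HepG2 cells grown in high-glucose DMEM with non-essential amino acids, 10 mM HEPES, penicillin/streptomycin and 10% heat-inactivated FBS. Cells were harvested with trypsin and plated; compound was pin-transferred 3 h later. Incubation was 48 h, then CellTiter-Glo luminescence was read. Controls were DMSO (negative) and a cytotoxic aminoketone (positive). Quadruplicates, three independent runs, normalized to controls, nonlinear regression.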

Brain = assay: Unbound AUC in Wistar rat brain at 10 mg/kg, ip administered as single dose measured at 5 to 720 mins post dose by HPLC-MS/MS analysis; format: ADME, organism-based; settings: in vivo
How it was run: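 Free fraction in rat plasma and brain tissue was measured in vitro by rapid equilibrium dialysis. Exposure came from male Wistar rats (250-350 g) given a single 10 mg/kg IP dose, as a 5 mg/ml suspension in 85% water, 14% propylene glycol and 1% Tween 80. Three rats per time point (5–720 min); brain analysed by HPLC-MS/MS after solid-phase extraction.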

Mu-type opioid receptor (Homo sapiens), sequence (P35372 whole entry): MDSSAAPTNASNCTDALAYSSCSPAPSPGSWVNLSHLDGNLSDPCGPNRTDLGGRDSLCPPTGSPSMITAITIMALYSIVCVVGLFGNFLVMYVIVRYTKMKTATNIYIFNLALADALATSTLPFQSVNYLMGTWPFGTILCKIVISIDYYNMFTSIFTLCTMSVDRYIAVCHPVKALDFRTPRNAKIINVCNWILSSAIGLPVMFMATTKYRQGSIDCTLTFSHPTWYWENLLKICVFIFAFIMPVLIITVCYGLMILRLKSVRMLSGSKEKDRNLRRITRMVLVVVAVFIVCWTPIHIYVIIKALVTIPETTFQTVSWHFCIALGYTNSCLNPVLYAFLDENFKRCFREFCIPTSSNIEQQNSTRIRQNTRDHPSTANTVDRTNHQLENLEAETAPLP
5-hydroxytryptamine receptor 7 (Homo sapiens), sequence (P34969 whole entry): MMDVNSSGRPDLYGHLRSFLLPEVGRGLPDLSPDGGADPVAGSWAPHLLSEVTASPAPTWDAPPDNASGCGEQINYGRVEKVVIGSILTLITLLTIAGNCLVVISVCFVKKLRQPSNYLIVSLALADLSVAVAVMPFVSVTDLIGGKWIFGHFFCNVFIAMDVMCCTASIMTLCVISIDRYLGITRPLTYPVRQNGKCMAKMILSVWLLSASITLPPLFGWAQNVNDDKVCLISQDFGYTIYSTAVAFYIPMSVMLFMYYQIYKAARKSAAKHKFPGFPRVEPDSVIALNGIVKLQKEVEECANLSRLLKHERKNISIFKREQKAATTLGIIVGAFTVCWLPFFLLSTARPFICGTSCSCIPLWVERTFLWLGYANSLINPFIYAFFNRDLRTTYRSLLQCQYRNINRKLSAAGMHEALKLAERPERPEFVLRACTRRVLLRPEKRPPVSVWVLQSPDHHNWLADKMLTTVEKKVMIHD

Question: With `COc1ccc(-n2nc3c4ccc(OC)cc4[nH]cc-3c2=O)cc1` as the compound, how does the inhibition [1] read?
Answer: Active

Question: What about the t1/2 (Liver) of the same compound?
Answer: 3.2 h

Question: What about the Activity [2] of the same compound?
Answer: < 0%

Question: And the Activity [3]?
Answer: < 0%

Question: What about the Activity [4] of the same compound?
Answer: < 0%

Question: What about the Activity [5] of the same compound?
Answer: 900%

Question: And the Activity ([5]; tested as the 2H-labelled form)?
Answer: inactive

Question: What about the inhibition [6] of the same compound?
Answer: Active

Question: What about the Activity [7] of the same compound?
Answer: < 0%

Question: With `[2H]C([2H])([2H])Oc1ccc(-n2nc3c4ccc(OC)cc4[nH]cc-3c2=O)cc1` as the compound, how does the Activity (Rattus norvegicus [8]) read?
Answer: Toxic

Question: And the Activity (Rattus norvegicus [9])?
Answer: 67.2%

Question: And the Drug metabolism [10]?
Answer: Metabolite_Detected

Question: What about the Activity (Rattus norvegicus [11]) of the same compound?
Answer: 2.67 kg/kg

Question: And the Drug metabolism [12]?
Answer: Metabolite_Detected

Question: And the Activity (Rattus norvegicus [13])?
Answer: 2.63

Question: What about the Activity (HEK-293T) of the same compound?
Answer: Non-Toxic

Question: What about the fAUC (Brain) of the same compound?
Answer: 651.72 ng·h/g
